By inhibition is commonly meant the drop in the measured response relative to a control, in per cent.

We go through ten compounds from ChEMBL document CHEMBL1151213, “Yucca schidigera bark: phenolic constituents and antioxidant activity” (J Nat Prod, 2004).

SMILES strings stand for the structures.

Holding throughout (type): functional
The nature of test [1]: Antioxidant activity against beta-carotene and linoleic acid assessed as inhibition of bleaching of beta-carotene at 120 mins by autooxidation assay. Details: concentration or dose not given beside the values. In short, it runs like this: (§1)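 Heat-induced oxidation of an aqueous emulsion of β-carotene, linoleic acid and Tween 20, held at 50 °C for 3 h. β-Carotene bleaching was followed by A470 at intervals. AA = [1 − (A0 − At)/(A00 − A0t)] × 100, taking absorbances with and without test sample at start and at time t. Run in triplicate; BHT served as positive control.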

The nature of test [2]: Antioxidant activity against ABTS radical assessed as TEAC units. In short, it runs like this: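 ABTS radical cation solution diluted in PBS pH 7.4 to A734 0.70, equilibrated at 30 °C. Samples in methanol at 0.3, 0.5, 1, 1.5 and 2 mM; reaction started by adding diluted ABTS to sample. Percent inhibition of A734 versus methanol blank plotted against concentration, in triplicate. Value is Trolox concentration with the same capacity as 1 mM sample.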

Test [3] in a line: Antioxidant activity against beta-carotene and linoleic acid assessed as inhibition of bleaching of beta-carotene at 60 mins by autooxidation assay. Details: concentration or dose not given beside the values. The method, boiled down:
as §1

On to `O=C1Oc2cc(O)cc(/C=C/c3ccc(O)cc3)c2[C@]12c1c(O)cc(O)cc1O[C@@H]2c1ccc(O)cc1`, for which the values for the Activity in test [1], in test [2] and in test [3] were 72.1%, 1.09 mM and 76.3%, respectively.

On to `O=C1[C@@H](c2ccc(O)cc2)Oc2cc(O)cc(O)c2[C@@]12c1c(O)cc(O)cc1[C@H](O)[C@H]2c1ccc(O)cc1`, for which the figures for the Activity in test [1], in test [2] and in test [3] were 43.4%, 1.04 mM and 40.6%, respectively.

Regarding `Oc1ccc(/C=C/c2cc(O)cc(O)c2)cc1`, the Activity in test [1] came to 45.9%; in test [2] it was 1.9 mM; in test [3] it was 24.9%.

For the compound `O=c1c(O)c(-c2ccc(O)c(O)c2)oc2cc(O)cc(O)c12`, the Activity in test [2] is 2.6 mM.

Take `COc1c(O)cc(/C=C/c2cc(O)cc(O)c2)cc1O`: the Activity in test [1] turned out to be 2.9%; in test [2] it was 2.25 mM; in test [3], 3.1%.

Turning to `COc1c(O)cc(/C=C/c2cc(O)cc3c2[C@@]2(C(=O)O3)c3c(O)cc(O)cc3O[C@@H]2c2ccc(O)cc2)cc1O`, the Activity in test [1] is 71.7%; in test [2], 1.6 mM; in test [3], 59.5%.

Turning to `O=C1Oc2cc(O)cc(/C=C/c3ccc(O)cc3)c2[C@@]12c1c(O)cc(O)cc1O[C@@H]2c1ccc(O)cc1`, the Activity in test [1] worked out at 72.1%; in test [2], 0.96 mM; in test [3], 52.6%.

In the case of `COc1c(O)cc(/C=C/c2cc(O)cc3c2[C@]2(C(=O)O3)c3c(O)cc(O)cc3O[C@@H]2c2ccc(O)cc2)cc1O`, the Activity was determined as 66.2% in test [1] and 1.42 mM in test [2]. Also, the inhibition in test [3] is 66.4%.

`COc1c(O)cc(/C=C/c2cc(O)cc(O)c2)c2c1OC(=O)[C@@]21c2c(O)cc(O)cc2O[C@@H]1c1ccc(O)cc1`: the Activity was found to be 79.3% in test [1], 1.85 mM in test [2] and 74.3% in test [3].

As for `O=C1Oc2cc(O)c3c(c2[C@]12c1c(O)cc(O)cc1O[C@@H]2c1ccc(O)cc1)O[C@H](c1ccc(O)cc1)[C@H](O)C3`, the Activity in test [1] is 51%; in test [2] it was 1.79 mM; in test [3], 24.4%.
